How the values were obtained:
[1] = target: NAD(P)H dehydrogenase [quinone] 1 (Homo sapiens) (UniProt P15559); assay: NADH oxidation is used as a measure metabolism since 1 mol of NADH is oxidized for each mole of compound that is reduced; type: functional
[2] = system: BE-NQ; assay: Cytotoxicity against BE human colon carcinoma cell lines BE-NQ( high NQO1 activity); type: functional, cell-based
Method in brief: (§1)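 MTT assay in BE colon carcinoma cells, wild-type (BE-WT) or stably transfected with human NQO1 cDNA (BE-NQ). Cells grown in MEM/10% FBS at 37 °C, 5% CO2, plated at (1–2) × 10^4 cells/mL and attached 16 h. Drug exposure 2 h, then drug-free medium for 5–7 days. MTT for 4 h, formazan dissolved in DMSO, A550. IC50 taken from % control versus concentration plots.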

[3] = system: BE-WT; assay: Cytotoxicity against BE human colon carcinoma cell lines BE-WT(No NQO1 activity); type: functional, cell-based; method in brief: as §1
[4] = target: NAD(P)H dehydrogenase [quinone] 1 (Homo sapiens) (UniProt P15559); assay: Ability to inactivate Recombinant human NQO1; type: functional; design: concentration or dose not given beside the values
Method in brief: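 Recombinant hNQO1 (1–2 µg) preincubated 30 min at 22 °C with 10 µM indolequinone, with or without 100 µM NADH, in 25 mM Tris-HCl pH 7.4 + 2 mg/mL Tween-20. Reaction stopped with cold Tris-HCl/250 mM sucrose. Residual activity measured as reduction of 40 µM DPIP with 200 µM NADH (0.7 mg/mL BSA) at 600 nm for 30 s. Reported as % remaining, +NADH versus −NADH.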

Sequence of NAD(P)H dehydrogenase [quinone] 1 (Homo sapiens) (P15559 whole entry): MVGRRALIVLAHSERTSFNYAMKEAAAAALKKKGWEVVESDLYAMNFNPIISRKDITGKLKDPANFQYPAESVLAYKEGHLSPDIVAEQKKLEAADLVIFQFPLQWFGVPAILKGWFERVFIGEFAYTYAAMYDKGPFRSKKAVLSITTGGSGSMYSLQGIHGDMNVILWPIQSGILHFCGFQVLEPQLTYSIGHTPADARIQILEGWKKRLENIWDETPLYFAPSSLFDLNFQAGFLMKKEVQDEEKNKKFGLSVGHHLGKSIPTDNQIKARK

| Structure (SMILES) | Metabolism [1] | IC50 [2] | IC50 [3] | Enzyme activity [4] |
| --- | --- | --- | --- | --- |
| COC1=CC(=O)c2c(c(COc3ccccc3)c(C)n2C)C1=O | 0.28 µM/min/mg |  |  |  |
| CCCn1c(C)c(C(=O)OCC)c2c1C(=O)C=C(OC)C2=O | 77.6 µM/min/mg |  |  |  |
| COC(=O)c1c2c(n(C)c1C)C(=O)C(C)=C(OC)C2=O | 13.7 µM/min/mg |  |  |  |
| CCOC(=O)c1c2c(n(C3CC3)c1C)C(=O)C=C(OC)C2=O | 36.6 µM/min/mg |  |  |  |
| CCCn1c(C)c(CO)c2c1C(=O)C=C(OC)C2=O | 1.3 µM/min/mg |  |  |  |
| COC1=CC(=O)c2[nH]c(C)c(C(C)=O)c2C1=O | 29.8 µM/min/mg |  |  |  |
| COC1=C(C)C(=O)c2c(c(CO)c(C)n2C)C1=O | 3.8 µM/min/mg |  |  |  |
| CN1CCN(C2=CC(=O)c3c(c(CO)c(-c4ccccc4)n3C)C2=O)CC1 | 0.15 µM/min/mg |  |  |  |
| COC1=CC(=O)c2c(c(CO)c(C)n2-c2ccccc2)C1=O | 6 µM/min/mg |  |  |  |
| CCc1c(C(=O)OC)c2c(n1Cc1ccccc1)C(=O)C=C(OC)C2=O | 9.3 µM/min/mg |  |  |  |
| COC1=CC(=O)c2c(c(COc3cc([N+](=O)[O-])ccc3OC)c(C)n2C)C1=O | 0.05 µM/min/mg | 6.5 µM | 34.4 µM | 13% |
| COC1=CC(=O)c2c(c(COc3ccc(NC(C)=O)cc3)c(C)n2C)C1=O | 0.38 µM/min/mg | 6.6 µM | 10.3 µM |  |
| CCc1c(CO)c2c(n1Cc1ccccc1)C(=O)C=C(OC)C2=O | 0.9 µM/min/mg |  |  |  |
| COC1=CC(=O)c2c(c(COc3ccc([N+](=O)[O-])cc3OC)c(C)n2C)C1=O | 0.05 µM/min/mg | 0.51 µM | 1.5 µM |  |
| CCOC(=O)c1c2c(n(C)c1-c1ccc3ccccc3c1)C(=O)C=C(OC)C2=O | 0.23 µM/min/mg | > 50 µM | 49 µM |  |
| CCOC(=O)CNC(=O)OCc1c2c(n(C)c1C)C(=O)C=C(OC)C2=O | 0.11 µM/min/mg | 3.2 µM | 3.8 µM | 19% |
| COC1=C(C)C(=O)c2c(c(CO)c(C)n2-c2ccccc2)C1=O | 3 µM/min/mg |  |  |  |
| CCOC(=O)c1c2c(n(-c3ccccc3)c1C)C(=O)C=C(OC)C2=O | 16.4 µM/min/mg |  |  |  |

| Structure (SMILES) | Metabolism [1] | IC50 [2] | IC50 [3] | Enzyme activity [4] |
| --- | --- | --- | --- | --- |
| CCOC(=S)SCc1c2c(n(C)c1C)C(=O)C=C(OC)C2=O | 1.1 µM/min/mg | > 50 µM | > 50 µM |  |
| CCCn1c(C)c(CO)c2c1C(=O)C(C)=C(OC)C2=O | 1.7 µM/min/mg |  |  |  |
| COC1=CC(=O)c2c(c(COC(=O)Cc3ccc(-c4ccccc4)cc3)c(C)n2C)C1=O | 0.09 µM/min/mg | 5.1 µM | 5.5 µM | 0% |
| COC1=CC(=O)c2c(c(COc3ccc([N+](=O)[O-])cc3)cn2C)C1=O | 0.29 µM/min/mg | 0.44 µM | 1.05 µM | 52% |
| CCCn1c(C)c(C(=O)OCC)c2c1C(=O)C(C)=C(OC)C2=O | 18.6 µM/min/mg |  |  |  |
| CCOC(=O)c1c2c(n(-c3ccc(F)cc3)c1C)C(=O)C=C(OC)C2=O | 3.9 µM/min/mg |  |  |  |
| COC1=CC(=O)c2c(c(CO)c(-c3ccc4ccccc4c3)n2C)C1=O | 4 µM/min/mg | > 50 µM | > 50 µM |  |
| CCOC(=O)c1c2c(n(CCN3CCOCC3)c1C)C(=O)C(C)=C(OC)C2=O | 39.4 µM/min/mg |  |  |  |
| COC1=CC(=O)c2c(c(COC(C)=O)c(C)n2C)C1=O |  |  |  | 0% |
| COC1=CC(=O)c2c(c(CO)c(C)n2C2CC2)C1=O | 14 µM/min/mg |  |  |  |
| COC1=C(C)C(=O)c2c(c(CO)c(C)n2CCN2CCOCC2)C1=O | 7.6 µM/min/mg |  |  |  |
| CCOC(=O)c1c2c(n(-c3ccccc3)c1C)C(=O)C(C)=C(OC)C2=O | 7.9 µM/min/mg |  |  |  |
| Cc1c(C(C)O)c2c(n1C)C(=O)C=C(N1CCOCC1)C2=O (centres undefined) | 0.27 µM/min/mg |  |  |  |
| COC1=CC(=O)c2c(c(C(C)O)c(C)n2C)C1=O (centres undefined) | 10.4 µM/min/mg |  |  |  |
| COC1=CC(=O)c2[nH]c(C)c(C(C)O)c2C1=O (centres undefined) | 27.7 µM/min/mg |  |  |  |
| COC1=CC(=O)c2c(c(CO)cn2C)C1=O | 13.6 µM/min/mg | > 50 µM | > 50 µM | 96% |
| COC1=CC(=O)c2c(c(CO)c(C)n2-c2ccc(F)cc2)C1=O | 9.2 µM/min/mg |  |  |  |
| COC1=CC(=O)c2c(c(COc3ccc([N+](=O)[O-])cc3F)c(C)n2C)C1=O | 0.05 µM/min/mg | 1.2 µM | 1.5 µM | 0% |
